The source made the active and inactive calls. Cut-off read from the data, not from the text of the source, unless noted: active = inhibition above about 30%; inactive = the rest.
Columns and labels:
[1] = reducers of endogenous Her2 protein level, primary screen, SKBR3 breast tumor cells, AlphaScreen, ATP viability (AID 461;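 active = Her2 level under about 52% in both replicate screens, with viability over 70% of control, limit read from the data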;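 for Her2 level: lower value means less Her2 protein in the cells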;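 for viability: percent of carrier control wells set as 100% viability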); settings: 18-24 h, measured here: SKBR3 viability, ATP luminescence, at 10 µM
[2] = biological target: Receptor tyrosine-protein kinase erbB-2 (Homo sapiens) (UniProt P04626); test: as above; settings: 18-24 h, at 10 µM, stronger effect = lower value
Sequence of Receptor tyrosine-protein kinase erbB-2 (Homo sapiens) (P04626 whole entry, looked up): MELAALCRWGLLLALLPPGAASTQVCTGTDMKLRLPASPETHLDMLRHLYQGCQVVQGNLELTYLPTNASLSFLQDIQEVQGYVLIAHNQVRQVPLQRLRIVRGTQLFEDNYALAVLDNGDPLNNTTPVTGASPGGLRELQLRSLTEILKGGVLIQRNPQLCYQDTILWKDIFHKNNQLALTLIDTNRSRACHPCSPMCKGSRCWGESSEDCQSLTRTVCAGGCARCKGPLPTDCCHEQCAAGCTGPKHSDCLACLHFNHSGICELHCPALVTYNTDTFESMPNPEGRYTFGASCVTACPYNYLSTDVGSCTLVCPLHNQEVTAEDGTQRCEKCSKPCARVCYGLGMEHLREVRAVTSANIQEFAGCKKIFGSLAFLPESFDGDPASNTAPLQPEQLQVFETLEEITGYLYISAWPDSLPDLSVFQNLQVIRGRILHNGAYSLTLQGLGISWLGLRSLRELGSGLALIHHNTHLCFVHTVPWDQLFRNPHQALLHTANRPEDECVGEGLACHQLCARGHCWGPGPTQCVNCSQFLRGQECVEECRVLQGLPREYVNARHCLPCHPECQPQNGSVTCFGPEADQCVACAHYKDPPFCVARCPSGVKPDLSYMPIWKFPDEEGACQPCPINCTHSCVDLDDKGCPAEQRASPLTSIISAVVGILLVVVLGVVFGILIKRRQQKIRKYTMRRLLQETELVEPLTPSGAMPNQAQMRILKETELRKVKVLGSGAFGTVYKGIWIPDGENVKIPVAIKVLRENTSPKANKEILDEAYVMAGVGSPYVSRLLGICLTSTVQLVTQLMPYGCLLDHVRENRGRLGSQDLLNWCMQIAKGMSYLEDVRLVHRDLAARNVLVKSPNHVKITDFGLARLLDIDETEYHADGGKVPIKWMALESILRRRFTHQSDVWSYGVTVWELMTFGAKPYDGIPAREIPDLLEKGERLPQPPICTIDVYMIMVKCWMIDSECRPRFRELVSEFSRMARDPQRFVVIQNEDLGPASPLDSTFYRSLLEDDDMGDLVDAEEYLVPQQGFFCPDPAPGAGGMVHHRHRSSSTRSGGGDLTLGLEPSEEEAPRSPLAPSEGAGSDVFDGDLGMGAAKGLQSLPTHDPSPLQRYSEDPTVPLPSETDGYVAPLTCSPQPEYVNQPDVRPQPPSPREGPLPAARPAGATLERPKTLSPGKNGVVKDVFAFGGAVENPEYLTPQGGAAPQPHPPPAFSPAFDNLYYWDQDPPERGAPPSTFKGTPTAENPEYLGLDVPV

[3] = SK-BR-3 cell growth inhibitors, pilot screen, 24 h, human (AID 572;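 active = viability at or below 10% of carrier control in both of two separate runs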;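 note: compound exposure lasted between 18 and 24 h rather than exactly 24 h; 100% = carrier-treated control wells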); settings: SK-BR-3 viability, CellTiter-Glo luminescence, at 10 µM, stronger effect = lower value
[4] = HUVEC growth inhibition – cell-based, human, primary screen (AID 575;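 active = viability at or below 30% in both replicate assays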;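 note: 100% = median of untreated cell wells with 0.1% DMSO on each plate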); settings: HUVEC proliferation, CellTiter-Glo luminescence, 72 h; at 10 µM; stronger effect = lower value
Outline: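 system = HUVEC primary cells | amount = 1250 cells/well | buffer or medium = supplemented EBM, 2% fetal bovine serum | dosing = single-point 10 µM, DMSO 0.1% final | times = 72 h compound incubation | detection = CTG luminescence | read-out = % viability relative to median vehicle-well signal on each plate | control set = vehicle and MePR control wells | format = collagen-coated 384-well format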

[5] = growth inhibitors of H69AR lung tumor, primary screen, human, duplicate replicates (AID 580;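 active = viability at or under a set limit in both replicates, limit being median viability minus 3 SD, cut at about 48% in these data, passing the limit was not always enough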;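 note: 100% = mean luminescence of untreated wells and 0% = no signal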); settings: H69AR lung tumor cells viability, ATP luminescence, 72 h; at 10 µM; stronger effect = lower value
[6] = reversal of MRP1-mediated doxorubicin resistance, pilot screen, H69AR cells, doxorubicin co-treatment (AID 601;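 active = viability loss from added drug above about 55%, and viability with drug at most 40%, in both replicates, limit read from the data, passing the limit was not always enough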); settings: CellTiter-Glo, 72 h, at 10 µM; for differential viability (reversal): stronger effect = higher value
[7] = 384-well plate pilot, post-Golgi transport modulator project, inhibition of yeast transport mutant growth (AID 636; in the data active = inhibition above about 31%); settings: absorbance 615 nm, about 18 h, stronger effect = higher value
[8] = growth suppression of yeast trafficking mutant, preliminary HTS, modulators of trafficking downstream of Golgi apparatus project, 1536-format plate, OD 615 nm (AID 637); settings: yeast transport mutant growth, absorbance 615 nm, 18 h; stronger effect = higher value
[9] = H69AR cells + 2 uM doxorubicin, measured here: viability with 2 uM doxorubicin, stronger effect = lower value
[10] = H69AR cells, compound alone cytotoxicity

SMILES | viability [1] [%] | Her2 level [2] | viability [3] | viability [4] | viability [5] | differential viability (reversal) ([6]; H69AR cells + 2 uM doxorubicin) | viability [6, 9] [%] | viability [6, 10] [%] | inhibition [7] | inhibition [8]
CCOC(=O)C1CCCN(c2cc(=O)n(Cc3ccc(F)cc3)c(=O)[nH]2)C1 (stereo not given) | 92 | 87% (inactive) | 92% (inactive) | 92.6% (inactive) | 97.2% (inactive) | 3.08% (inactive) | 94.1 | 97.2 | -4.67% (inactive) | 0.33% (inactive)
Nc1nonc1NC(=O)CSc1nc2ccccc2s1 | 86 | 110% (inactive) | 86% (inactive) | 91.2% (inactive) | 90.8% (inactive) | 4.11% (inactive) | 86.7 | 90.8 | 6.18% (inactive) | -8% (inactive)
CC1CC(=O)C2=C(C1)OC(N)=C(C#N)C2c1coc2ccccc2c1=O (stereo not given) | 108 | 88.5% (inactive) | 108% (inactive) | 95.1% (inactive) | 97.3% (inactive) | 10.6% (inactive) | 86.7 | 97.3 | -7.33% (inactive) | 2.26% (inactive)
Cc1c(/C(O)=C2/C(=O)C(=O)N(CCN3CCOCC3)C2c2cccnc2)cnn1-c1ccccc1 (stereo not given) | 85.5 | 108% (inactive) | 85.5% (inactive) | 110% (inactive) | 91.5% (inactive) | 9.19% (inactive) | 82.3 | 91.5 | 1.45% (inactive) | -1.09% (inactive)
CC(C)(C)NC(=O)Cn1nnnc1-c1nonc1N | 93 | 94.5% (inactive) | 93% (inactive) | 109% (inactive) | 105% (inactive) | 13.3% (inactive) | 91.3 | 105 | -6.53% (inactive) | 5.25% (inactive)
CC(C)Cn1c(CN2CCN(c3ccccc3F)CC2)nc2c1c(=O)[nH]c(=O)n2C | 93 | 93% (inactive) | 93% (inactive) | 72.9% (inactive) | 93% (inactive) | 8.27% (inactive) | 84.8 | 93 | -4.27% (inactive) | -0.66% (inactive)
COc1cc(NS(=O)(=O)c2ccc(Br)s2)cc(OC)c1 | 87 | 104% (inactive) | 87% (inactive) | 89.6% (inactive) | 99.9% (inactive) | 5.59% (inactive) | 94.3 | 99.9 | -6.53% (inactive) | -7.7% (inactive)
C#CCN1C(=O)C(O)(CC(=O)c2cccc(OC)c2)c2ccccc21 (stereo not given) | 100 | 84% (inactive) | 100% (inactive) | 93.3% (inactive) | 21.7% (active) | -16.6% (inactive) | 38.3 | 21.7 | -7.03% (inactive) | 1.67% (inactive)

Reference: PubChem BioAssay
